This is a sample that favours compounds with a hit; in the whole collection about 5.5% have one here.
STAT3 blocker: IL-6 driven STAT3 reporter inhibitors, primary screen, U3A cells, luciferase, luminescence, MLSCN library | IL-6 STAT3-luciferase reporter; host cell line lacks STAT1 | inhibition, % at 5.5 µM | 190,000 compounds, 0.89% hits | AID 862, 2007;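 active = inhibition above the mean inhibition across all screened compounds plus 3 SD, cut at about 44% in these data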
HSV augment: enhancers of HSV replication in host cells, fold increase, host cell viability. HSV replication augmentation in cells. maximum fold increase. 220,000 compounds, 0.005% hits. AID 1956, 2009; in the data active = maximum fold increase above about 1.5; tested in PC3 cells
STAT3 act: IL-6 driven STAT3 reporter potentiators, primary screen, U3A cells, luciferase, luminescence, MLSCN library | IL-6 STAT3-luciferase reporter; 100% = signal with IL-6 EC80 alone | activation (% of control), % at 5.6 µM | 190,000 compounds, 0.91% hits | AID 871, 2007;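 active = activation above the screen-wide mean of compound activation plus 3 SD, cut at about 130% in these data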
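Test system: Human STAT1-deficient U3A cells with stable STAT3-luciferase reporter | Also added: Interleukin-6, 33 ng/mL | Timing: Compound pre-incubation 1 h before IL-6, then 6 h stimulation at 37 °C | Technique: Luciferase reporter luminescence | Read-out: Percent of IL-6-only median luminescence | Benchmarks: IL-6-only wells as 100% reference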
STAT1 inh: STAT1 signaling inhibitors, primary screen, cell-based, HTS, luciferase reporter; NIH 3T3 STAT1-luciferase reporter, IFN-gamma, luminescence; inhibition, % at 5.5 µM; 200,000 compounds, 0.35% hits;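 active = inhibition above a set limit, the mean inhibition across all tested compounds plus 3 SD, cut at about 34% in these data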
STAT1 act: STAT1 signaling activators, primary screen, cell-based, HTS, luciferase reporter; activation (% of control), % at 5.5 µM; 200,000 compounds, 2.6% hits; NIH 3T3 STAT1-luciferase reporter, IFN-gamma, luminescence; 100% = IFN-gamma alone, no compound;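 active = activation above the screen-wide mean activation plus 3 SD, cut at about 130% in these data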
Cl transport mod: KCC2 cotransporter modulators, thallium flux, primary screen, cell-based, HEK293 KCC2, FluoZin-2 fluorescence, MLSMR. Solute carrier family 12 member 5 (Homo sapiens), Q9H2X9. KCC2 cells, thallium flux FluoZin-2 fluorescence. B-score of Tl+ flux slope (higher = more flux/activation; lower = inhibition) at 10 µM. 190,000 compounds, 2.2% hits. AID 1456, 2008;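 active = thallium flux slope and its plate-corrected score both differing from the plate sample mean at a set confidence after two filtering rounds, in either direction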;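 note: slope of fluorescence scaled to starting intensity during 10 to 20 s after thallium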
STAT1 act conf: STAT1 signaling activators, confirmation, cell-based, HTS, luciferase reporter. activation (% of control), % at 5.7 µM. shares compounds with STAT1 act. NIH 3T3 STAT1-luciferase reporter, IFN-gamma potentiation, luminescence; 100% = IFN-gamma EC80 alone, no compound. 1,200 compounds, 97% hits;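 active = activation above a set limit carried over from the earlier primary STAT1 screen, cut at about 140% in these data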
NFkB act: NF-kB reporter activators, TNF-alpha stimulated, counter-screen for STAT1 activator project, cell-based, HEK293T, luciferase luminescence; AID 1306, 2008; 100% = TNF-alpha with vehicle only; shares compounds with STAT1 act; activation (% of control), % at 5.7 µM; 1,200 compounds, 43% hits;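 active = activation above the mean of solvent-only control wells plus 3 SD, set per campaign, cut at about 130% in these data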;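 note: TNF-alpha given at a submaximal dose yielding about 80% of full reporter signal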
STAT3 act 2: STAT3 reporter activation by STAT1 hits, confirmation, counter-screen for STAT1 activator project, U3A cells, luciferase, luminescence; IL-6; cells lack STAT1; 100 = IL-6 alone, no compound effect; shares compounds with STAT1 act; 1,200 compounds, 46% hits; activation (% of control), % at 5.7 µM;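 active = activation above the solvent-only control well mean plus 3 SD, set per plate batch, cut at about 110% in these data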;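 note: higher means more STAT3 reporter activation so hits are non-selective activators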
A number is an active result; n = inactive; u = inconclusive; x = no result shown.

SMILES | STAT3 blocker | HSV augment | STAT3 act | STAT1 inh | STAT1 act | Cl transport mod | STAT1 act conf | NFkB act | STAT3 act 2
OC1CCCN(c2c3c(nc4cc(-c5cccc(F)c5)nn24)CCCC3)C1 (centres undefined) | n | n | n | n | 158 | n | 166 | n | 116
Cc1ccc(N=Cc2sc(O)c3ccccc23)cc1 | n | n | n | n | 202 | x | 323 | 153 | 121
COc1ccc(S(=O)(=O)N2Cc3ccccc3CC2C(=O)Nc2nccs2)cc1OC (centres undefined) | n | n | n | n | n | n | x | x | x
O=C1C(C=NCCCN2CCOCC2)=C(O)c2ccccc21 | n | n | n | n | n | x | x | x | x
CC(=O)N/C(=C\c1ccc(F)cc1)C(=O)N(C)C | n | n | n | n | n | n | x | x | x
O=C(NC1=NCCS1)c1sc2cc(F)ccc2c1Cl | n | n | n | n | 172 | n | 209 | n | 150
CC1=CC(=C2C(=O)c3ccccc3C2=O)C=C(C)N1Cc1ccco1 | n | x | n | n | 165 | n | 178 | 134 | n
CC1CN(S(=O)(=O)c2ccc(C(=O)Nc3nnc(-c4ccccn4)o3)cc2)CC(C)O1 (centres undefined) | n | n | n | n | n | n | x | x | x
COc1ccc(N2CCN(c3ccc(Cl)nn3)CC2)cc1 | n | n | n | n | n | n | x | x | x
O=C(NNS(=O)(=O)c1ccc(Cl)cc1)NC1CCCCC1 | n | n | n | n | n | x | x | x | x
Cc1cc(C)n(-c2ccc(C(=O)Nc3nc4ccccc4s3)cc2)n1 | n | n | n | n | 174 | n | 225 | 141 | n
O=C1C=CC(O)(c2cc(=O)c3c(O)cc(O)cc3o2)C=C1 | n | n | n | n | 162 | n | n | 185 | 131
O=C(Nc1ccc2oc(-c3ccccc3)nc2c1)c1ccco1 | n | n | n | n | 168 | n | 202 | 134 | n
CCCCc1ccc(-c2ccc(Br)cc2)nc1 | n | n | n | n | 155 | x | 223 | n | n
S=C(Nc1ccccn1)c1ccccn1 | n | n | n | n | 153 | n | 178 | n | 112
O=C1/C(=C/c2ccc(O)cc2)SC(=S)N1Cc1cccnc1 | n | u | n | n | n | n | x | x | x
O=C(CSc1nnc(-c2ccccc2)n1-c1ccccc1)c1cccs1 | n | x | n | n | n | n | x | x | x
O=C(/C=C/c1cccc(F)c1)Nc1nccs1 | n | n | n | n | 151 | n | 175 | 137 | 112
COc1ccc(-n2c(SCC(=O)N/N=C/c3ccccc3OCC(=O)O)nc3ccccc3c2=O)cc1 | x | n | x | x | x | n | x | x | x
O=C(c1ccccc1)N(Cc1ccc2c(c1)OCO2)Cc1nc2ccccc2c(=O)[nH]1 | n | n | n | n | n | n | x | x | x
C(=C\c1ccccc1)/C=N/Nc1nc2ccccc2s1 | n | n | n | n | 158 | n | 238 | 141 | 129
CCC(CC)C(=O)Nc1ccc(C(=O)Nc2cc(C)on2)cc1 | n | n | n | n | n | n | x | x | x
CCOc1ccc(NS(=O)(=O)c2ccc(NC(=O)[C@@H]3CCCC[C@@H]3C(=O)O)cc2)cc1 | n | n | n | n | n | n | x | x | x
COc1cc(OC)cc(C(=O)OCc2ccc([N+](=O)[O-])cc2)c1 | n | n | n | n | n | n | x | x | x
NC(=O)CC(NC(=O)Cc1ccc(Br)cc1)c1ccc(NCCc2ccc(Cl)cc2)c([N+](=O)[O-])c1 (centres undefined) | x | n | x | x | x | n | x | x | x
SMILES | STAT3 blocker | HSV augment | STAT3 act | STAT1 inh | STAT1 act | Cl transport mod | STAT1 act conf | NFkB act | STAT3 act 2
COc1ccc(C(=O)COC(=O)c2ccc(OC)c(OC)c2)cc1OC | n | n | n | n | n | n | x | x | x
O=C(COc1ccc2oc(-c3ccccc3)cc(=O)c2c1)Nc1ccccc1 | n | n | n | n | n | n | x | x | x
CC(=O)Nc1ccc(C(=O)N/C(=C\c2ccccc2)C(=O)Nc2cccc(C(=O)O)c2)cc1 | x | n | x | x | x | x | x | x | x
c1ccc(-c2cn3nc(-c4ccccc4)cnc3n2)cc1 | n | n | n | n | 155 | n | 212 | n | n
Cc1ccc([N+](=O)[O-])cc1NC(=O)C[n+]1ccccc1 | n | n | n | n | n | n | x | x | x
O=C1OC(Cc2ccccn2)C(O)=C1C1=NCCCCN1 (centres undefined) | n | n | n | n | 152 | n | 151 | n | 114
Cc1cc(Nc2ccccc2)nn1C(=O)c1ccccc1 | n | n | n | n | n | n | x | x | x
Cc1ccc2c(c1)C(=NC1CCCCC1)c1cc3ccccc3nc1-2 | n | n | n | n | 192 | n | 208 | n | 150
O=C(CSc1nnc(SCc2cccc3ccccc23)s1)Nc1ccc(C(=O)O)cc1 | n | n | n | n | n | n | x | x | x
N/C(=N\OC(=O)c1ccc(F)cc1)c1ccccc1 | n | x | n | n | 157 | n | 196 | n | 116
COc1ccc(CNC(=O)CCC(=O)N2CCN(S(=O)(=O)c3ccc(Cl)cc3)CC2)cc1 | n | n | n | n | n | n | x | x | x
CCC(=NCc1ccccc1)c1c(C(F)(F)F)[nH]n(-c2nc3ccccc3s2)c1=O | n | n | n | n | n | n | x | x | x
CSCC(=O)Nc1nc(-c2ccc3c(c2)OCCO3)cs1 | n | n | n | n | 158 | n | 189 | 139 | 114
CCOC(=O)c1cnc2c(-c3ccccc3)cnn2c1N | n | n | n | n | 186 | x | 246 | n | n
Cc1ccc2cc3c(N)c(C(=O)N4CCOCC4)sc3nc2c1 | n | x | n | n | 156 | n | n | n | 111
O=C(Nc1cccc(Cl)c1)Nc1nc(-c2ccccc2)cs1 | n | n | n | n | n | n | x | x | x
CCN(CC)Cc1c(CC(C)C)oc(C)c1C(=O)O | n | n | n | n | n | x | x | x | x
CC(=O)Nc1ccc2c(c1)OCCOCCOc1cc(NC(C)=O)ccc1OCCOCCOCCO2 | n | x | n | n | n | x | x | x | x
Cc1ccc(-n2nnc(-c3ccnc4ccccc34)n2)cc1 | x | n | x | n | 156 | n | 183 | 136 | n
CCOc1ccc2nc(NC(=O)Nc3ccccc3)sc2c1 | n | n | n | n | 155 | x | 224 | 139 | 115
Nc1ccccc1Nc1cc(-c2ccccc2)[nH]n1 | n | x | n | n | 225 | n | 179 | n | n
S=c1[nH]nc(-c2cccc(Cl)c2)n1/N=C/c1ccc(-c2ccccc2Br)o1 | x | n | x | x | x | n | x | x | x
